In general, CC50 refers to the concentration at which the toxic effect on the cells reaches its halfway point. The low end stands for greater toxicity to the cells, the high end for lower toxicity to the cells. The term EC50 denotes the concentration at which the effect is half-maximal. A lower EC50 goes with a more potent agent.

Activity calls are given as the source filed them. The calls are words filed in the database; no cut-off is given here.

Assay [1] has as its system MT2. Nature of the assay: Cytotoxicity against human MT2 cells by MTT assay. The format is functional. The essentials:
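Human MT-2 cells, MTT colorimetric read-out. CC50 is the concentration giving 50% inhibition of MT-2 cell growth.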
In general terms: Formazan colour is commonly taken as a measure of viable cells.

In assay [2] the test system is Human immunodeficiency virus 1. Nature of the assay: Antiviral activity against HIV1 3B in human MT2 cells by MTT assay. The format is functional, organism-based. The conditions noted are these: for EC50: Human immunodeficiency virus 1, 3B. The essentials:
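HIV-1 IIIB infection of human MT-2 T-cells; MTT colorimetric read-out of cell protection. Antiviral curves were run in triplicate at each concentration.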

`COc1cc(Nc2nnc(Cc3c(Cl)cccc3Cl)o2)c(Cl)cc1Cl` showed a CC50 in assay [1] of 9 µM. The result in assay [2] was inactive.
In the case of `Cc1ccnc2c1NC(=O)c1cccnc1N2C1CC1` [NEVIRAPINE], in assay [1], the CC50 is over 10 µM.
Take `Cc1cc(C)cc(Cc2nnc(Nc3ccc(Cl)cc3)o2)c1`: the CC50 in assay [1] is over 100 µM. Besides, the outcome in assay [2] was inactive.
`O=C1Nc2ccc(Cl)cc2C(C#CC2CC2)(C(F)(F)F)O1` (single isomer, unassigned) [EFAVIRENZ] came in with a CC50 in assay [1] of 3 µM.
As for `Clc1ccc(Nc2nnc(Cc3ccccc3)o2)cc1`, in assay [1], the CC50 is 31 µM. Further, in assay [2], the outcome was inactive.
As for `c1ccc(Cc2nnc(Nc3ccccc3)o2)cc1`, the CC50 in assay [1] is over 100 µM. Moreover, in assay [2], the outcome was inactive.
`Clc1ccc(Nc2nnc(Cc3c(Cl)cccc3Cl)o2)cc1Cl`: the CC50 in assay [1] is over 100 µM. The response in assay [2] was half-maximal at 0.31 µM (EC50).
With `Cc1cc(Nc2nnc(Cc3c(Cl)cccc3Cl)o2)ccc1Cl`, in assay [1], the CC50 is over 100 µM. For the same compound, the EC50 in assay [2] was determined as 1.3 µM.
Taken in the same sequence, the figures for `Cc1cn([C@H]2C=C[C@@H](CO)O2)c(=O)[nH]c1=O` [STAVUDINE] were over 100 µM and 1.6 µM.
Taken in the same sequence, the figures for `Clc1ccc(Nc2nnc(Cc3c(Cl)cccc3Cl)o2)cc1` were 20 µM and 0.82 µM.
Compound `Clc1ccc(Cc2nnc(Nc3ccc(Cl)cc3)o2)cc1` registered a CC50 in assay [1] of over 100 µM. In assay [2], the outcome was inactive.
In turn, `COc1ccc(Cc2nnc(Nc3ccc(C)cc3)o2)cc1OC` gave a CC50 in assay [1] of 61 µM. Besides, the outcome in assay [2] was inactive.
In assay [1], `FC(F)(F)c1cc(Nc2nnc(Cc3c(Cl)cccc3Cl)o2)ccc1Cl` returned a CC50 of 9 µM. For the same compound, the outcome in assay [2] was inactive.
Compound `Clc1ccc(Nc2nnc(Cc3cccc(Cl)c3)o2)cc1` returned a CC50 in assay [1] of 32 µM. In addition, in assay [2], the EC50 is over 10 µM.

The record behind these values is ChEMBL document CHEMBL1137600, “From docking false-positive to active anti-HIV agent” (J Med Chem, 2007).
